Results published in ChEMBL document CHEMBL4477178, “Biflorin, Isolated from the Flower Buds of Syzygium aromaticum L., Suppresses LPS-Induced Inflammatory Mediators via STAT1 Inactivation in Macrophages and Protects Mice from Endotoxin Shock” (J Nat Prod, 2016).
Calls of active or inactive are those of the source. The calls are words filed in the database; no cut-off is given here.

Columns and labels:
[1] = tested on: RAW264.7; test: Antiinflammatory activity in mouse RAW264.7 cells assessed as inhibition of LPS-induced IL-6 mRNA expression at 60 uM after 2 to 12 hrs by qRT-PCR method; type: functional, cell-based
Method in brief: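 RAW 264.7 stimulated with LPS 10 ng/mL with or without 60 μM for 2, 4, 6 and 12 h. Total RNA (1 μg) reverse-transcribed with MuLV RT and random primer; SYBR green real-time qPCR with gene-specific primers, triplicate Ct normalized to β-actin. Mean ± SD, three independent experiments.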

[2] = tested on: RAW264.7; test: Antiinflammatory activity in mouse RAW264.7 cells assessed as inhibition of LPS-induced PGE2 production preincubated for 1 hr followed by LPS challenge for 24 hrs by ELISA method; type: functional, cell-based
Method in brief: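 RAW 264.7 cells in DMEM with 10% FBS, plated at 2 × 10^5 cells/mL and incubated overnight. Pretreated with compound (15, 30 or 60 μM) for 1 h, then LPS 10 ng/mL for 24 h. PGE2 measured by competitive colorimetric ELISA, TNF-α and IL-6 by ELISA, in diluted medium. NS-398 3 μM as positive control for PGE2. Mean ± SD, three independent experiments; IC50 given for PGE2.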

[3] = tested on: RAW264.7; test: Antiinflammatory activity in mouse RAW264.7 cell lysate assessed as inhibition of LPS-induced COX-2 expression preincubated for 1 hr followed by LPS challenge for 24 hrs by Western blot analysis; type: functional, cell-based
Method in brief: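 RAW 264.7 (DMEM, 10% FBS, 37 °C, 5% CO2) pretreated 1 h at 15, 30 or 60 μM, then LPS 10 ng/mL for 24 h. Lysates run on 10–12% SDS-PAGE, blotted to PVDF, probed with iNOS or COX-2 antibody (1:1000, overnight 4 °C), HRP secondary, ECL; densitometry vs β-actin. Mean ± SD of three independent experiments.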

[4] = tested on: RAW264.7; test: Antiinflammatory activity in mouse RAW264.7 cells assessed as inhibition of LPS-induced COX-2 promoter activity at 60 uM preincubated for 1 hr followed by LPS challenge for 6 to 12 hrs by reporter gene assay; type: functional, cell-based
Method in brief: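 RAW 264.7 transiently cotransfected with promoter-luciferase construct (pGL3-iNOS, pGL3-COX-2 or pTNF-α-luc) plus phRL-TK internal control; 6 h after transfection pretreated 1 h with 60 μM, then LPS 10 ng/mL for 6 or 12 h. Cells washed in cold PBS, lysed, luciferase read. Mean ± SD, three independent experiments.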

[5] = tested on: Peritoneal macrophage; test: Antiinflammatory activity in C57BL/6 mouse peritoneal macrophages assessed as inhibition of LPS-induced TNF-alpha production at 60 uM preincubated for 1 hr followed by LPS challenge for 48 hrs by ELISA method; type: functional; conditions: C57BL/6, Peritoneal macrophage
[6] = tested on: Peritoneal macrophage; test: Antiinflammatory activity in C57BL/6 mouse peritoneal macrophages assessed as inhibition of LPS-induced IL-6 production at 60 uM preincubated for 1 hr followed by LPS challenge for 48 hrs by ELISA method; type: functional; conditions: C57BL/6, Peritoneal macrophage
[7] = target: Transcription factor Jun (Mus musculus) (UniProt P05627); test: Inhibition of LPS-induced AP-1 activity in mouse RAW264.7 cells at 15 to 60 uM preincubated for 1 hr followed by LPS challenge for 12 hrs by luciferase reporter gene assay; type: cell-based
[8] = target: Signal transducer and activator of transcription 3 (Mus musculus) (UniProt P42227); test: Inhibition of LPS-induced STAT3 phosphorylation at Y705 in mouse RAW264.7 cells at 15 to 60 uM preincubated for 1 hr followed by LPS challenge for 120 mins by Western blot analysis; type: cell-based
Method in brief: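 RAW 264.7 pretreated 1 h at 15, 30 or 60 μM, then LPS 10 ng/mL: 120 min for p-STAT1 Y701, 15 min for p-STAT1 S727, 120 min for p-STAT3 Y705. Western blot with phospho-specific and total STAT1/STAT3 antibodies, β-actin control; three independent experiments.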

[9] = tested on: Rattus norvegicus; test: Antiinflammatory activity in Sprague-Dawley rat assessed as reduction in carrageenan induced paw edema at 5 mg/kg, ip administered 1 hr before carrageenan challenge measured at 3 hrs post challenge relative to control; type: functional
Method in brief: (§1)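 SD rats given compound i.p. (5, 10 or 15 mg/kg) 1 h before subplantar injection of 1% carrageenan in saline (0.1 mL) into the right hind paw. Paw volume measured by plethysmometer at 1, 3 and 5 h. Edema compared with the carrageenan-only group; seven rats per group.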

[10] = tested on: Rattus norvegicus; test: Antiinflammatory activity in Sprague-Dawley rat assessed as reduction in carrageenan induced paw edema at 15 mg/kg, ip administered 1 hr before carrageenan challenge measured at 3 hrs post challenge relative to control; type: functional; method in brief: as §1
[11] = tested on: Rattus norvegicus; test: Antiinflammatory activity in Sprague-Dawley rat assessed as inhibition of croton oil-induced ear edema at 5 mg/kg, ip administered 1 hr before croton oil challenge measured after 3 hrs post challenge relative to control; type: functional
Method in brief: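 Male SD rats given compound i.p. (5, 10 or 15 mg/kg) 1 h before topical croton oil (5% in 100 μL acetone) on the inner right ear; the left ear received acetone alone. After 3 h, rats were killed and 6 mm ear punches were taken and measured for thickness. Inhibition calculated relative to the croton-oil-only group; seven rats per group.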

[12] = tested on: Rattus norvegicus; test: Antiinflammatory activity in Sprague-Dawley rat assessed as inhibition of croton oil-induced ear edema at 10 mg/kg, ip administered 1 hr before croton oil challenge measured after 3 hrs by hematoxylin and eosin staining based assay; type: functional, organism-based
Method in brief: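 SD male rats dosed i.p. (10 mg/kg) 1 h before topical croton oil (5% in acetone) on inner right ear; left ear got acetone only. At 3 h rats sacrificed, 6 mm ear punches taken, fixed in 4% paraformaldehyde overnight, paraffin-embedded, H&E-stained for edema and inflammatory cell infiltrate; seven animals per group.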

Signal transducer and activator of transcription 3 (Mus musculus), sequence (P42227 whole entry): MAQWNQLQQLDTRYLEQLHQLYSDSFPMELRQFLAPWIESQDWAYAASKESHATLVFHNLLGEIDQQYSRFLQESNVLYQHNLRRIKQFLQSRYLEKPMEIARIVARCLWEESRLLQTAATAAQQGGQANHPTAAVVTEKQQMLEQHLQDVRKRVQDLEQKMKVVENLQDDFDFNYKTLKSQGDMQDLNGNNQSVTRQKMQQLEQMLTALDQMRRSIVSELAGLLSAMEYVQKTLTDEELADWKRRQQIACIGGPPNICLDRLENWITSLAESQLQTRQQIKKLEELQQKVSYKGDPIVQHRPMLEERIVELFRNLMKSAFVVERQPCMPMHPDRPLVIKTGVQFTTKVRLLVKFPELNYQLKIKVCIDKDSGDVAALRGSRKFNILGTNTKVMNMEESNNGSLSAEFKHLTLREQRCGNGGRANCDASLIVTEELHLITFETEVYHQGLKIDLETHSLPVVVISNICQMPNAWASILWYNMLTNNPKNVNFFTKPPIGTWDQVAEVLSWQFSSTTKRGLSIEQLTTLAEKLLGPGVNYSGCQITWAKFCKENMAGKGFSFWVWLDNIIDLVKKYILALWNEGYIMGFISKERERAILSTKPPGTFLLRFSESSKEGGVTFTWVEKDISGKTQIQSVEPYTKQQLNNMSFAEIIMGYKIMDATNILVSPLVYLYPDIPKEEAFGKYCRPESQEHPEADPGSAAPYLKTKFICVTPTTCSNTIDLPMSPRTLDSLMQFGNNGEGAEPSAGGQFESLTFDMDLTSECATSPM
Transcription factor Jun (Mus musculus), sequence (P05627 whole entry): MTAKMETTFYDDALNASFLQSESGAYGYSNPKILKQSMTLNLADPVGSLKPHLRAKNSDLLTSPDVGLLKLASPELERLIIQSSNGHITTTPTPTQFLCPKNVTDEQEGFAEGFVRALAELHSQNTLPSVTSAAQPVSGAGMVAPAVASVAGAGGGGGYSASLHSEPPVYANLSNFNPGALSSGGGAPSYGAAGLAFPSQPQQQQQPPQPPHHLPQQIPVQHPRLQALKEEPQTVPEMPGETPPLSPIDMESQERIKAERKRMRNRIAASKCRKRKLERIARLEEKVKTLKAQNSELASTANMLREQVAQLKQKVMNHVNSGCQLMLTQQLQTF

## Cc1cc(=O)c2c(O)c([C@@H]3O[C@H](CO)[C@@H](O)[C@H](O)[C@H]3O)c(O)cc2o1 [BIFLORIN]
[1]
  inhibition: Active
[2]
  IC50: 37.1 µM
[3]
  inhibition: Dose-dependent effect
[4]
  inhibition: Active
[5]
  inhibition at 60 µM: 77.5%
[6]
  inhibition at 60 µM: 61.1%
[7]
  inhibition: inactive
[8]
  inhibition: Active
[9]
  inhibition in vivo at 5 mg/kg: 26%
[10]
  inhibition in vivo at 15 mg/kg: 60%
[11]
  inhibition in vivo at 5 mg/kg: 33.4%
[12]
  inhibition: Active
